Experimental data from ChEMBL document CHEMBL5058577, “EUbOPEN Chemogenomics Library 2 (Multiplex)” (2022).

System: HEK-293T
Test: Multiplex assay against HEK293T
Type: toxicity, cell-based
Conditions: human
Procedure, shortened: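 Values for tubulin, mitochondrial-mass and membrane-permeability phenotypes are per cents of cells with healthy nuclei. These cells were identified by CellPathfinder machine-learning gating of live cells that had been stained at seeding with Hoechst33342, BioTracker Green Microtubule Cytoskeleton Dye, MitoTracker Red and Annexin V Alexa Fluor 680 and imaged on a CQ1 microscope at 37°C and 5% CO2 after compound addition. The gating first set Hoechst high-intensity objects apart from normal cells, then split normal cells into healthy, pyknosed or fragmented nuclei, and pyknosed cells into mitotic or apoptotic.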

[1] = 12 h, 1 µM, compound concentration 1 uM, replicate 1
[2] = 12 h, 1 µM, compound concentration 1 uM, replicate 2
[3] = 12 h, 10 µM, compound concentration 10 uM, replicate 1
[4] = 12 h, 10 µM, compound concentration 10 uM, replicate 2
[5] = 24 h, 1 µM, compound concentration 1 uM, replicate 1
[6] = 24 h, 1 µM, compound concentration 1 uM, replicate 2
[7] = 24 h, 10 µM, compound concentration 10 uM, replicate 1
[8] = 24 h, 10 µM, compound concentration 10 uM, replicate 2
[9] = 48 h, 1 µM, compound concentration 1 uM, replicate 1
[10] = 48 h, 1 µM, compound concentration 1 uM, replicate 2
[11] = 48 h, 10 µM, compound concentration 10 uM, replicate 1
[12] = 48 h, 10 µM, compound concentration 10 uM, replicate 2

## N[C@@]1(C(=O)O)CO[C@H]2[C@H](C(=O)O)[C@H]21 [LY-379268]
[1]
  Population Apoptotic (%): 40%
  Population Fragmented Nuclei (%): 6%
  Population Healthy Nuclei (%): 81%
  Population Hoechst High Intensity Objects (%): 5%
  Population Membrane Permeable-Phenotype (%): 0%
  Population Mitochondria Different-Phenotype (%): 38%
  Population Mitotic Cells (%): 60%
  Population Normal (%): 94%
  Population Pyknosed Nuclei (%): 12%
  Population Tubulin-Different-Phenotype (%): 26%
  Total Cell Count: 396
[2]
  Population Apoptotic (%): 42%
  Population Healthy Nuclei (%): 80%
  Population Hoechst High Intensity Objects (%): 10%
  Population Membrane Permeable-Phenotype (%): 1%
  Population Mitochondria Different-Phenotype (%): 57%
  Population Mitotic Cells (%): 57%
  Population Normal (%): 89%
  Population Tubulin-Different-Phenotype (%): 18%
  Total Cell Count: 411
[3]
  Population Apoptotic (%): 27%
  Population Fragmented Nuclei (%): 10%
  Population Healthy Nuclei (%): 78%
  Population Hoechst High Intensity Objects (%): 8%
  Population Membrane Permeable-Phenotype (%): 0%
  Population Mitochondria Different-Phenotype (%): 33%
  Population Mitotic Cells (%): 72%
  Population Normal (%): 91%
  Population Pyknosed Nuclei (%): 10%
  Population Tubulin-Different-Phenotype (%): 31%
  Total Cell Count: 437
[4]
  Population Apoptotic (%): 52%
  Population Fragmented Nuclei (%): 8%
  Population Healthy Nuclei (%): 79%
  Population Hoechst High Intensity Objects (%): 7%
  Population Mitochondria Different-Phenotype (%): 51%
  Population Mitotic Cells (%): 47%
  Population Normal (%): 92%
  Population Pyknosed Nuclei (%): 12%
  Population Tubulin-Different-Phenotype (%): 18%
  Total Cell Count: 380
[5]
  Population Apoptotic (%): 30%
  Population Fragmented Nuclei (%): 8%
  Population Healthy Nuclei (%): 79%
  Population Hoechst High Intensity Objects (%): 2%
  Population Membrane Permeable-Phenotype (%): 0%
  Population Mitochondria Different-Phenotype (%): 21%
  Population Mitotic Cells (%): 70%
  Population Normal (%): 97%
  Population Pyknosed Nuclei (%): 11%
  Population Tubulin-Different-Phenotype (%): 20%
  Total Cell Count: 517
[6]
  Population Apoptotic (%): 29%
  Population Fragmented Nuclei (%): 7%
  Population Healthy Nuclei (%): 83%
  Population Hoechst High Intensity Objects (%): 7%
  Population Mitochondria Different-Phenotype (%): 31%
  Population Normal (%): 92%
  Population Pyknosed Nuclei (%): 9%
  Population Tubulin-Different-Phenotype (%): 13%
  Total Cell Count: 481
[7]
  Population Apoptotic (%): 36%
  Population Fragmented Nuclei (%): 10%
  Population Healthy Nuclei (%): 79%
  Population Hoechst High Intensity Objects (%): 6%
  Population Membrane Permeable-Phenotype (%): 0%
  Population Mitochondria Different-Phenotype (%): 24%
  Population Mitotic Cells (%): 63%
  Population Normal (%): 93%
  Population Pyknosed Nuclei (%): 9%
  Population Tubulin-Different-Phenotype (%): 15%
  Total Cell Count: 551
[8]
  Population Apoptotic (%): 43%
  Population Fragmented Nuclei (%): 8%
  Population Healthy Nuclei (%): 82%
  Population Hoechst High Intensity Objects (%): 8%
  Population Mitochondria Different-Phenotype (%): 39%
  Population Mitotic Cells (%): 56%
  Population Normal (%): 91%
  Total Cell Count: 470
[9]
  Population Apoptotic (%): 26%
  Population Fragmented Nuclei (%): 13%
  Population Healthy Nuclei (%): 79%
  Population Hoechst High Intensity Objects (%): 3%
  Population Membrane Permeable-Phenotype (%): 1%
  Population Mitochondria Different-Phenotype (%): 15%
  Population Mitotic Cells (%): 73%
  Population Normal (%): 97%
  Population Pyknosed Nuclei (%): 6%
  Population Tubulin-Different-Phenotype (%): 9%
  Total Cell Count: 866
[10]
  Population Apoptotic (%): 33%
  Population Fragmented Nuclei (%): 10%
  Population Healthy Nuclei (%): 81%
  Population Hoechst High Intensity Objects (%): 7%
  Population Membrane Permeable-Phenotype (%): 0%
  Population Mitochondria Different-Phenotype (%): 22%
  Population Mitotic Cells (%): 66%
  Population Normal (%): 92%
  Population Pyknosed Nuclei (%): 7%
  Population Tubulin-Different-Phenotype (%): 14%
  Total Cell Count: 611
[11]
  Population Apoptotic (%): 24%
  Population Fragmented Nuclei (%): 16%
  Population Healthy Nuclei (%): 75%
  Population Hoechst High Intensity Objects (%): 4%
  Population Membrane Permeable-Phenotype (%): 1%
  Population Mitochondria Different-Phenotype (%): 18%
  Population Mitotic Cells (%): 75%
  Population Normal (%): 95%
  Population Pyknosed Nuclei (%): 7%
  Population Tubulin-Different-Phenotype (%): 10%
  Total Cell Count: 781
[12]
  Population Apoptotic (%): 25%
  Population Fragmented Nuclei (%): 11%
  Population Healthy Nuclei (%): 80%
  Population Membrane Permeable-Phenotype (%): 0%
  Population Mitochondria Different-Phenotype (%): 19%
  Population Tubulin-Different-Phenotype (%): 9%
  Total Cell Count: 689

## Oc1c(CN2CCN(c3ccccn3)CC2)cc(Cl)c2cccnc12
[1]
  Population Apoptotic (%): 30%
  Population Fragmented Nuclei (%): 6%
  Population Healthy Nuclei (%): 83%
  Population Hoechst High Intensity Objects (%): 7%
  Population Membrane Permeable-Phenotype (%): 0%
  Population Mitochondria Different-Phenotype (%): 44%
  Population Mitotic Cells (%): 70%
  Population Normal (%): 92%
  Population Pyknosed Nuclei (%): 10%
  Population Tubulin-Different-Phenotype (%): 34%
  Total Cell Count: 424
[2]
  Population Apoptotic (%): 45%
  Population Fragmented Nuclei (%): 5%
  Population Healthy Nuclei (%): 80%
  Population Mitochondria Different-Phenotype (%): 59%
  Population Mitotic Cells (%): 54%
  Population Pyknosed Nuclei (%): 13%
  Population Tubulin-Different-Phenotype (%): 20%
  Total Cell Count: 354
[3]
  Population Apoptotic (%): 71%
  Population Fragmented Nuclei (%): 16%
  Population Healthy Nuclei (%): 64%
  Population Hoechst High Intensity Objects (%): 11%
  Population Membrane Permeable-Phenotype (%): 0%
  Population Mitochondria Different-Phenotype (%): 64%
  Population Mitotic Cells (%): 28%
  Population Normal (%): 88%
  Population Pyknosed Nuclei (%): 18%
  Population Tubulin-Different-Phenotype (%): 20%
  Total Cell Count: 197
[4]
  Population Apoptotic (%): 73%
  Population Fragmented Nuclei (%): 18%
  Population Healthy Nuclei (%): 69%
  Population Hoechst High Intensity Objects (%): 6%
  Population Mitochondria Different-Phenotype (%): 70%
  Population Mitotic Cells (%): 26%
  Population Normal (%): 93%
  Population Pyknosed Nuclei (%): 12%
  Population Tubulin-Different-Phenotype (%): 32%
  Total Cell Count: 327
[5]
  Population Apoptotic (%): 34%
  Population Fragmented Nuclei (%): 6%
  Population Healthy Nuclei (%): 84%
  Population Hoechst High Intensity Objects (%): 3%
  Population Membrane Permeable-Phenotype (%): 0%
  Population Mitochondria Different-Phenotype (%): 22%
  Population Mitotic Cells (%): 65%
  Population Normal (%): 96%
  Population Pyknosed Nuclei (%): 9%
  Population Tubulin-Different-Phenotype (%): 23%
  Total Cell Count: 529
[6]
  Population Apoptotic (%): 33%
  Population Fragmented Nuclei (%): 7%
  Population Mitochondria Different-Phenotype (%): 40%
  Population Mitotic Cells (%): 66%
  Population Pyknosed Nuclei (%): 8%
  Population Tubulin-Different-Phenotype (%): 13%
  Total Cell Count: 427
[7]
  Population Apoptotic (%): 93%
  Population Fragmented Nuclei (%): 18%
  Population Healthy Nuclei (%): 65%
  Population Hoechst High Intensity Objects (%): 13%
  Population Membrane Permeable-Phenotype (%): 1%
  Population Mitochondria Different-Phenotype (%): 65%
  Population Mitotic Cells (%): 6%
  Population Normal (%): 86%
  Population Pyknosed Nuclei (%): 15%
  Population Tubulin-Different-Phenotype (%): 19%
  Total Cell Count: 227
[8]
  Population Apoptotic (%): 81%
  Population Fragmented Nuclei (%): 21%
  Population Healthy Nuclei (%): 63%
  Population Hoechst High Intensity Objects (%): 7%
  Population Mitochondria Different-Phenotype (%): 78%
  Population Mitotic Cells (%): 18%
  Population Normal (%): 92%
  Population Tubulin-Different-Phenotype (%): 34%
  Total Cell Count: 354
[9]
  Population Apoptotic (%): 29%
  Population Fragmented Nuclei (%): 12%
  Population Healthy Nuclei (%): 80%
  Population Hoechst High Intensity Objects (%): 3%
  Population Membrane Permeable-Phenotype (%): 0%
  Population Mitochondria Different-Phenotype (%): 22%
  Population Mitotic Cells (%): 70%
  Population Normal (%): 96%
  Population Pyknosed Nuclei (%): 6%
  Population Tubulin-Different-Phenotype (%): 16%
  Total Cell Count: 689
[10]
  Population Apoptotic (%): 31%
  Population Fragmented Nuclei (%): 10%
  Population Healthy Nuclei (%): 83%
  Population Mitochondria Different-Phenotype (%): 17%
  Population Mitotic Cells (%): 68%
  Population Pyknosed Nuclei (%): 5%
  Population Tubulin-Different-Phenotype (%): 10%
  Total Cell Count: 518
[11]
  Population Apoptotic (%): 83%
  Population Fragmented Nuclei (%): 23%
  Population Healthy Nuclei (%): 44%
  Population Hoechst High Intensity Objects (%): 25%
  Population Membrane Permeable-Phenotype (%): 0%
  Population Mitochondria Different-Phenotype (%): 60%
  Population Mitotic Cells (%): 16%
  Population Normal (%): 74%
  Population Pyknosed Nuclei (%): 31%
  Population Tubulin-Different-Phenotype (%): 30%
  Total Cell Count: 204
[12]
  Population Apoptotic (%): 94%
  Population Fragmented Nuclei (%): 28%
  Population Healthy Nuclei (%): 49%
  Population Hoechst High Intensity Objects (%): 14%
  Population Mitochondria Different-Phenotype (%): 81%
  Population Mitotic Cells (%): 5%
  Population Normal (%): 85%
  Population Pyknosed Nuclei (%): 22%
  Population Tubulin-Different-Phenotype (%): 42%
  Total Cell Count: 295
